Structures are written as SMILES. Converted amounts (≈) assume the structure as drawn. The source made the active and inactive calls. The rule behind the calls is not given here.

These results are taken from ChEMBL document CHEMBL5352501, “Catalytic Degraders Effectively Address Kinase Site Mutations in EML4-ALK Oncogenic Fusions” (J Med Chem, 2023).

For data set [1], the system named is HepG2. In words: Cytotoxicity against human HepG2 cells assessed as reduction in cell viability incubated for 48 hrs by Hoechst 33342 staining based imaging analysis. The data set is classed as toxicity. To be noted: hepg2, 48 h.
Data set [2] relates to BaF3. It is filed as functional. To be noted: Mus musculus, BaF3, 336 h, route po, time 14 day, read-out: TGI.
The test system of data set [3] is BaF3. It is filed as functional. The conditions noted are these: Mus musculus, time 72 hrs.
Data set [4] can be described thus: Microsomal stability in human liver microsomes assessed as intrinsic clearance at 1 uM and measured upto 60 mins in presence of NADPH by LC-MS/MSC analysis. It is filed as ADME, Microsome. The conditions noted are these: read-out: CLH. (In general: Liver microsomes are a subcellular fraction often used to study metabolism.)
In data set [5] the test system is Erythrocyte. In words: Hemolytic activity in human RBC assessed as hemolysis incubated for 45 mins by absorbance based microplate reader analysis. It is filed as toxicity, cell-based. The conditions noted are these: 0.75 h.
Data set [6] in a line: Plasma protein binding in mouse. It is filed as ADME, cell-free.
The test system of data set [7] is Mus musculus. It is filed as functional, organism-based. The conditions noted are these: BALB/c, BaF3, dose 10.0 mg/kg, route po, time 14.0 day.
The test system of data set [8] is Mus musculus. It is filed as functional, organism-based. To be noted: BALB/c, BaF3, dose 10.0 mg/kg, route po, time 14.0 day. The source holds these as a separate data set.
Data set [9] deals with BaF3. It is filed as functional. To be noted: Mus musculus, time 72 hrs. This is another data set of the same source.
Data set [10] deals with Erythrocyte. Description: Hemolytic activity in mouse RBC assessed as hemolysis incubated for 45 mins by absorbance based microplate reader analysis. The data set is classed as toxicity, cell-based. The conditions noted are these: 0.75 h.
Data set [11] has as its system BaF3. Description: Antiproliferative activity against mouse Ba/F3 cells stably expressing HiBiT-tagged wild type EML4-ALK variant 3 assessed as cell growth inhibition incubated for 72 hrs by CellTiter-Glo assay. It is filed as functional. The method in brief: (§1)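 Ba/F3 cells stably expressing HiBiT-tagged EML4-ALK v3 (wild type or the named kinase-site mutant) were treated with compound for 72 h. Growth inhibition was reported as log GI50.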
For orientation: The HiBiT peptide binds its large partner to form an active luciferase.

The subject of data set [12] is HepG2. Description: Induction of phospholipidosis in human HepG2 cells assessed as […] incubated for 48 hrs by Hoechst 33342 staining based imaging analysis. It is filed as toxicity, cell-based. The conditions noted are these: hepg2, 48 h.
Data set [13] can be described thus: Oral bioavailability in C57BL/J6 mouse at 10 mg/kg and measured upto 24 hrs by LC-MS/MS analysis. It is filed as ADME, organism-based. To be noted: in vivo. The gist of the method:
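Mouse PK was run with both oral and intravenous dosing, with 10 mg/kg as the study dose. Oral bioavailability was derived from comparing the two routes.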

Data set [14] relates to BaF3. In words: Antiproliferative activity against mouse Ba/F3 cells stably expressing HiBiT-tagged EML4-ALK variant 3 C1156Y mutant assessed as cell growth inhibition incubated for 72 hrs by CellTiter-Glo assay. It is filed as functional. The method in brief: as §1
Data set [15] is described as follows: Solubility of the compound in FeSSIF at pH 5.0 incubated for 24 hrs under shaking condition by UPLC-UV/HPLC-UV analysis. The data set is classed as physicochemical.
Data set [16] is described as follows: Plasma protein binding in human. The data set is classed as ADME, cell-free.
For data set [17], the system named is BaF3. Description: Antiproliferative activity against mouse Ba/F3 cells stably expressing HiBiT-tagged EML4-ALK variant 3 G1202R mutant assessed as cell growth inhibition incubated for 72 hrs by CellTiter-Glo assay. It is filed as functional. The method in brief:
as §1

Regarding `COc1cc(C2CCN(CC3CN(c4ccc5c(c4)C(=O)N(C4CCC(=O)NC4=O)C5=O)C3)CC2)c(C)cc1Nc1ncc(Cl)c(Nc2ccccc2S(=O)(=O)C(C)C)n1` (stereo not drawn), the Activity entry was “Toxic” in data set [1], “Non-Toxic” in [5], “Non-Toxic” in data set [10] and “Toxic” in data set [12]. The inhibition in vivo at 10 mg/kg in data set [2] was 33%. Besides, the GI50 is 10 nM in data set [3] (read-out: GI50); 10 nM in [3] (read-out: pGI50 (converted)); 3.16 nM in [9]; 3.16 nM in data set [11]; 19.9 nM in data set [14]; 19.9 nM in data set [17]. Moreover, the microsomal CLint at 1 µM in data set [4] was found to be 8 µL/min/mg. For the same compound, the PPB in data set [6] and in data set [16] was above 99.9% throughout. Further, the outcome in data set [7] and in [8] was Active. In data set [13], this compound came in with an F of 28%. In data set [15], this compound showed a solubility (thermodynamic) at 24 h of 122 µM (≈ 104 µg/mL).

As usually defined, the thermodynamic solubility is the concentration in solution at equilibrium with solid.
